From ChEMBL document CHEMBL2146419, “Effects of polyphenol compounds on influenza A virus replication and definition of their mechanism of action” (Bioorg Med Chem, 2012)
Activity calls are given as the source filed them. The calls are words filed in the database; no cut-off is given here.

Key:
Influenza A virus [1] = assay: Antiviral activity against Influenza virus A/Puerto Rico/8/34 H1N1 infected in dog MDCK cells assessed as reduction in hemagglutininin expression at 20 ug/mL after 24 hrs by immunoblotting analysis relative to control; assay type: functional, A/Puerto Rico/8/1934(H1N1); parameters: scale not given: the % may be the effect or the level left
How it was run: (§1)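 PR8-infected MDCK cells, untreated or treated, were lysed at 24 h. Homogenates were run on 12% gels under reducing conditions, blotted to nitrocellulose and probed with goat polyclonal anti-influenza antibodies. Densitometry was expressed as the ratio of each viral protein to actin, relative to untreated infected cells.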

Influenza A virus [2] = assay: Antiviral activity against Influenza virus A/Puerto Rico/8/34 H1N1 infected in dog MDCK cells at 20 ug/mL incubated for 8 hrs post-infection followed by compound washout measured after 24 hrs by hemagglutininating unit assay relative to control; assay type: functional, A/Puerto Rico/8/1934(H1N1)
How it was run: (§2)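 Compound added to PR8-infected MDCK cells immediately after virus challenge, then removed at 2, 4, 6, 8 or 24 h p.i. Supernatant virus yield was measured by HAU at 24 h p.i. and expressed as a percentage of DMSO-treated control infected cells. Means of two experiments, each in duplicate.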

Influenza A virus [3] = assay: Antiviral activity against Influenza virus A/Puerto Rico/8/34 H1N1 infected in dog MDCK cells at 20 ug/mL incubated for 6 hrs post-infection followed by compound washout measured after 24 hrs by hemagglutininating unit assay relative to control; assay type: functional, A/Puerto Rico/8/1934(H1N1); how it was run: as §2
[4] = biological target: Protein kinase C (PKC) (Homo sapiens) (UniProt O94806+P41743+P17252+P05129+Q05655+P05771+Q05513+Q02156+P24723+Q15139+Q04759); assay: Inhibition of PKC-mediated ERK1 phosphorylation in human NCI-H292 cells infected with Influenza virus A/Puerto Rico/8/34 H1N1 measured at 6 hrs post-infection by immunoblotting analysis; assay type: cell-based
How it was run: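 NCI-H292 cells, mock- or PR8-infected at 1 M.O.I., were treated and lysed 6 h p.i. Lysates were run on 10% SDS–PAGE and blotted with rabbit anti-phospho-PKD, -ERK1/2, -p38MAPK or -JNK antibodies. Membranes were then stripped and reprobed for the corresponding total proteins.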

Influenza A virus [5] = assay: Antiviral activity against Influenza virus A/Puerto Rico/8/34 H1N1 infected in dog MDCK cells assessed as reduction in nucleoprotein expression at 20 ug/mL after 24 hrs by immunoblotting analysis relative to control; assay type: functional, organism-based; conditions: A/Puerto Rico/8/1934(H1N1); how it was run: as §1
Influenza A virus [6] = assay: Antiviral activity against Influenza virus A/Puerto Rico/8/34 H1N1 infected in dog MDCK cells at 20 ug/mL incubated for 2 hrs post-infection followed by compound washout measured after 24 hrs by hemagglutininating unit assay; assay type: functional, organism-based; conditions: A/Puerto Rico/8/1934(H1N1); how it was run: as §2
MDCK [7] = assay: Cytotoxicity against dog MDCK cells assessed as morphological alterations at 40 ug/mL incubated for 24 hrs followed by compound wash out measured after 24 hrs by microscopic analysis; assay type: cell-based, Canis lupus familiaris
How it was run: (§3)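 Confluent MDCK monolayers plated at 2×10^5/ml were treated after 24 h with compound at 5–40 μg/ml and incubated a further 24 h. Assessed by microscopic examination of morphology, Trypan blue exclusion for viability, and cell counts for multiplication rate.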

Influenza A virus [8] = assay: Antiviral activity against Influenza virus A/Puerto Rico/8/34 H1N1 infected in dog MDCK cells incubated at 1 hr post-infection measured after 24 hrs by hemagglutininating unit assay; assay type: functional, organism-based; conditions: A/Puerto Rico/8/1934(H1N1)
How it was run: (§4)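 MDCK cells infected with PR8; 1 h after adsorption they were washed, and compound (5–20 μg/ml) or DMSO was added and kept on throughout. Virus released into the supernatant was titrated by HAU assay 24 h p.i. Yield is a percentage of control infected cells given 0.02% DMSO. Means of four experiments, each in duplicate.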

Influenza A virus [9] = assay: Antiviral activity against Influenza virus A/Puerto Rico/8/34 H1N1 infected in dog MDCK cells assessed as reduction in neuraminidase expression at 20 ug/mL after 24 hrs by immunoblotting analysis relative to control; assay type: functional, A/Puerto Rico/8/1934(H1N1); parameters: scale not given: the % may be the effect or the level left; how it was run: as §1
Influenza A virus [10] = assay: Antiviral activity against Influenza virus A/Puerto Rico/8/34 H1N1 infected in dog MDCK cells assessed as reduction in matrix protein 1 expression at 20 ug/mL after 24 hrs by immunoblotting analysis relative to control; assay type: functional, A/Puerto Rico/8/1934(H1N1); parameters: scale not given: the % may be the effect or the level left; how it was run: as §1
Influenza A virus [11] = assay: Antiviral activity against Influenza virus A/Puerto Rico/8/34 H1N1 infected in dog MDCK cells at 20 ug/mL incubated for 4 hrs post-infection followed by compound washout measured after 24 hrs by hemagglutininating unit assay; assay type: functional, organism-based; conditions: A/Puerto Rico/8/1934(H1N1); how it was run: as §2
Influenza A virus [12] = assay: Antiviral activity against Influenza virus A/Puerto Rico/8/34 H1N1 infected in dog MDCK cells assessed as reduction in nucleoprotein expression at 10 ug/mL after 24 hrs by immunoblotting analysis relative to control; assay type: functional, organism-based; conditions: A/Puerto Rico/8/1934(H1N1); how it was run: as §1
Influenza A virus [13] = assay: Antiviral activity against Influenza virus A/Puerto Rico/8/34 H1N1 infected in dog MDCK cells at 10 ug/mL incubated for 2 hrs post-infection followed by compound washout measured after 24 hrs by hemagglutininating unit assay; assay type: functional, organism-based; conditions: A/Puerto Rico/8/1934(H1N1); how it was run: as §2
Influenza A virus [14] = assay: Antiviral activity against Influenza virus A/Puerto Rico/8/34 H1N1 infected in dog MDCK cells assessed as reduction in hemagglutininin expression at 10 ug/mL after 24 hrs by immunoblotting analysis relative to control; assay type: functional, organism-based; conditions: A/Puerto Rico/8/1934(H1N1); how it was run: as §1
Influenza A virus [15] = assay: Antiviral activity against Influenza virus A/Puerto Rico/8/34 H1N1 infected in dog MDCK cells at 10 ug/mL incubated for 8 hrs post-infection followed by compound washout measured after 24 hrs by hemagglutininating unit assay relative to control; assay type: functional, A/Puerto Rico/8/1934(H1N1); how it was run: as §2
Influenza A virus [16] = assay: Antiviral activity against Influenza virus A/Puerto Rico/8/34 H1N1 infected in dog MDCK cells assessed as reduction in matrix protein 1 expression at 10 ug/mL after 24 hrs by immunoblotting analysis relative to control; assay type: functional, organism-based; conditions: A/Puerto Rico/8/1934(H1N1); how it was run: as §1
Influenza A virus [17] = assay: Antiviral activity against Influenza virus A/Puerto Rico/8/34 H1N1 infected in dog MDCK cells at 10 ug/mL incubated for 6 hrs post-infection followed by compound washout measured after 24 hrs by hemagglutininating unit assay relative to control; assay type: functional, A/Puerto Rico/8/1934(H1N1); how it was run: as §2
Influenza A virus [18] = assay: Antiviral activity against Influenza virus A/Puerto Rico/8/34 H1N1 infected in dog MDCK cells at 10 ug/mL incubated for 4 hrs post-infection followed by compound washout measured after 24 hrs by hemagglutininating unit assay; assay type: functional, organism-based; conditions: A/Puerto Rico/8/1934(H1N1); how it was run: as §2
Influenza A virus [19] = assay: Antiviral activity against Influenza virus A/Puerto Rico/8/34 H1N1 infected in dog MDCK cells assessed as reduction in neuraminidase expression at 10 ug/mL after 24 hrs by immunoblotting analysis relative to control; assay type: functional, A/Puerto Rico/8/1934(H1N1); parameters: scale not given: the % may be the effect or the level left; how it was run: as §1
Influenza A virus [20] = assay: Antiviral activity against Influenza virus A/Puerto Rico/8/34 H1N1 infected in dog MDCK cells assessed as inhibition of viral replication at 10 ug/mL incubated at 1 hr post-infection measured after 24 hrs by hemagglutininating unit assay relative to control; assay type: functional; conditions: A/Puerto Rico/8/1934(H1N1); how it was run: as §4
Influenza A virus [21] = assay: Antiviral activity against Influenza virus A/Puerto Rico/8/34 H1N1 infected in dog MDCK cells at 10 ug/mL incubated for 24 hrs post-infection followed by compound washout measured after 24 hrs by hemagglutininating unit assay relative to control; assay type: functional, A/Puerto Rico/8/1934(H1N1); how it was run: as §2
MDCK [22] = assay: Inhibition of PKC/p38MAPK-mediated nuclear-cytoplasmic viral nucleoprotein export in dog MDCK cells infected with Influenza virus A/Puerto Rico/8/34 H1N1 measured at 8 hrs post-infection by inmmunofluorescence; assay type: cell-based; conditions: Canis lupus familiaris
How it was run: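 MDCK cells were infected with PR8 at 1 M.O.I. for single-cycle replication. At 8 h p.i. cells were fixed, permeabilized and stained with DAPI, then with anti-NP primary and FITC-conjugated secondary antibody. NP localization was assessed by fluorescence microscopy.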

MDCK [23] = assay: Cytotoxicity against dog MDCK cells assessed as morphological alterations at 20 to 40 ug/mL incubated for 24 hrs followed by compound wash out measured after 24 hrs by microscopic analysis; assay type: cell-based, Canis lupus familiaris; how it was run: as §3

## O=C1/C(=C/c2ccc(O)c(O)c2)COC/C1=C\c1ccc(O)c(O)c1
Influenza A virus [1]
  Activity: 25%
Influenza A virus [2]
  Activity: 55%
Influenza A virus [3]
  Activity: 30%
[4]
  inhibition: inactive
Influenza A virus [5]
  Activity: Active
Influenza A virus [6]
  Activity: inactive
MDCK [7]
  Activity: Toxic
Influenza A virus [8]
  Activity: Dose-dependent effect
Influenza A virus [9]
  Activity: 56%
Influenza A virus [10]
  Activity: 62%
Influenza A virus [11]
  Activity: inactive

## O=C(/C=C/c1ccc(O)cc1)c1ccc(O)cc1O [ISOLIQUIRITIGENIN]
Influenza A virus [12]
  Activity: inactive
Influenza A virus [13]
  Activity: inactive
[4]
  inhibition: inactive
Influenza A virus [14]
  Activity: inactive
Influenza A virus [15]
  Activity: 55%
Influenza A virus [16]
  Activity: inactive
Influenza A virus [17]
  Activity: 30%
Influenza A virus [18]
  Activity: inactive
Influenza A virus [19]
  Activity: 42%
Influenza A virus [20]
  inhibition at 10 µg/mL: 75%
Influenza A virus [21]
  Activity: 75%
Influenza A virus [8]
  Activity: Dose-dependent effect
MDCK [22]
  inhibition: Active
MDCK [23]
  Activity: Toxic
